From PubChem
Vif inh: HIV Vif self-association inhibitors, primary screen, imaging, HEK293T, single point; HEK293T cells, Vif self-association by quenched fluorescence, 24 h; AID 602346, 2012; inhibition, % at 7.49 µM; actives 0.35% (n = 340,000); in the data active means inhibition above about 50%, passing the limit was not always enough
SR-BI HDL uptake: inhibitors of SR-BI mediated HDL lipid uptake, primary screen, ldlA[mSR-BI] cells, fluorescence, single point. Scavenger receptor class B member 1 (Mus musculus), Q61009. ldlA[mSR-BI] CHO cells, DiI-HDL uptake fluorescence, 3 h. inhibition, % at 12.5 µM. actives 0.96% (n = 320,000);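 active means mean replicate inhibition of at least 70% and a set share of replicates each scoring 70 or more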;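 further: 0% = median of neutral control wells and 100% = median of positive control wells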
Target sequence (Q61009 whole entry, looked up): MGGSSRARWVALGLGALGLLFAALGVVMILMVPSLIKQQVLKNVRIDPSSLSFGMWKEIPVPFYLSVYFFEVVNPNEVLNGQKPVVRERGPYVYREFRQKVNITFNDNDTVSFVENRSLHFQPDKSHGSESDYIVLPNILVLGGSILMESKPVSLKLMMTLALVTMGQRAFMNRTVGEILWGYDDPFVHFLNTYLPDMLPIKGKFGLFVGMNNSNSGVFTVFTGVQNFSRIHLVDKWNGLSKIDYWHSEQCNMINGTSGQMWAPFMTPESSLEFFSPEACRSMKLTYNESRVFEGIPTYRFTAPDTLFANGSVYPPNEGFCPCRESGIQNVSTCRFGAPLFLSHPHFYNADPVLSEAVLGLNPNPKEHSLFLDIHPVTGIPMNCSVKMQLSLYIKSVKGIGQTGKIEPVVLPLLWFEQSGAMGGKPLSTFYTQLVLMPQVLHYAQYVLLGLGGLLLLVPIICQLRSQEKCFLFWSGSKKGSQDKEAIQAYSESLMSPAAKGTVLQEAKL
SR-BI DiI-HDL act: activators of SR-BI mediated DiI-HDL uptake, primary screen, ldlA[mSR-BI] CHO cells, DiI fluorescence; 3 h; 100 = double the neutral-control signal; activation, % at 12.5 µM; actives 0.096% (n = 320,000);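 active means mean replicate activation of at least 60% and every replicate at or above 60%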;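 further: 0% = median plate neutral-control signal and 100% = twice that signal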
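System: LDL receptor-deficient CHO ldlA cells overexpressing murine SR-BI | Timing: 3 h uptake period with compound, 37 °C | Medium: HEPES-buffered (25 mM, pH 7.4) F12 plus 0.5% BSA | Dosing: Single-point compound dose | Signal: Bottom-read fluorescence, 550/595 nm | Read-out: Retained DiI signal reflecting DiI-HDL uptake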
TAG inh: inhibitors of triacylglycerol accumulation, primary screen, cell-based, uHTS, fluorescence, H9c2. actives 0.66% (n = 230,000). inhibition, % at 12.5 µM. H9c2 cells, Nile Red lipid (TAG) fluorescence; cells loaded with 200 µM oleic acid;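 active means pattern-corrected inhibition of lipid staining of at least 50% with the nuclear-stain viability signal not falling by more than 50%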;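 further: 0% = DMSO wells and 100% = triacsin C control wells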
Bfl-1 A1 inh: caspase 3/7 activation in MEF A1-2A-BIM cells, primary screen, A1 inhibitor project, cell-based, luminescence, HTS. caspase activation, % (concentration not given with the values). Caspase-Glo 3/7 luminescence, 3 h; percent of clofoctol response, vehicle zero. actives 0.066% (n = 330,000). AID 2462, 2010;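 active means over half of replicate activation scores above 10%, or exactly half above 10 with the replicate mean above 10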
* = called active by the depositor; i = inactive; · = not tested or not shown; ! = not active in a repeat. Hits are enriched below; roughly 1.6% of the tested compounds scored in any of these assays.

SMILES	Vif inh	SR-BI HDL uptake	SR-BI DiI-HDL act	TAG inh	Bfl-1 A1 inh
O=C(CC1CCCC1)Nc1ccc(Cl)c(S(=O)(=O)N2CCOCC2)c1	-10	25	-25	6	2
CCc1nc2ccc(C(=O)N3CCN(C(C)=O)CC3)cn2c1N(C)C(=O)c1cccc(OC)c1	13	·	·	0	·
CCOc1ccc(N(CC(=O)NCCSCc2ccco2)S(=O)(=O)c2ccc(C)cc2)cc1	-13	13	-13	-1	0
C=CCc1c(C)nc(-c2ccccc2)nc1Nc1ccccc1O	2	101*	-101	16	-1
O=C1S/C(=C/c2ccc(N3CCOCC3)o2)C(=O)N1Cc1ccc(F)cc1	33	-7	7	·	0
COc1cccc(NC(=O)Nc2nnc(-c3ccccc3SCc3ccccc3)s2)c1	-3	47	-47	·	1
COc1ccccc1NC(=O)Nc1nc(CC(=O)N2CCN(c3ccccc3F)CC2)cs1	-10	80*	-80	29	-2
COc1cc(/C=C/C(=O)Nc2ccc(C(C)=O)cc2)cc(OC)c1OC	0	75*	-75	-10	0
CCC1=NN(C(=O)c2ccc(Br)cc2)C(O)(c2ccccc2)C1 (configuration not stated)	1	80*	-79	·	5
Cc1ccccc1OCc1occc1C(=O)Nc1cccc(-n2cnnn2)c1	-6	39	-39	·	0
O=C(N/N=C/c1cccnc1)c1cc(-c2ccc(Cl)cc2)nc2ccccc12	-2	46	-46	13	1
CCCCOC(=O)c1ccc(-c2ccc(/C=N/NC(=S)NCC)o2)cc1	·	88*	-88	·	-1
COc1cc(OC)c2c(-c3ccccc3)cc(=O)oc2c1C(CCN1CCOCC1)c1ccc(N(C)C)cc1 (configuration not stated)	·	·	·	10	·
Oc1ccc(-c2nc(-c3ccc(O)c(O)c3)cs2)cc1	64*	18	-18	-25	0
Cc1occc1C(=O)N/N=C/C1=C(N2CCOCC2)C(=C\c2ccc(Cl)cc2Cl)/CC1	-13	77*	-77	·	0
CC(=O)OC(C)=O	10	-5	5	·	0
O=C(CSc1nc2ccsc2c(=O)n1Cc1ccc(C(=O)O)cc1)NCC1CCCO1 (configuration not stated)	0	-12	12	·	-1
COc1cc(OC)cc(C(=O)Nc2cccc(NC(C)=O)c2)c1	4	25	-25	·	-1
O=C(Nc1cc(Cl)ccc1Cl)P(=O)(O)c1ccccc1	57*	-9	9	18	·
Fc1ccc(-c2nnc(Cc3ccc(Cl)cc3)o2)cc1	-4	·	·	-6	0
COc1cc(-c2ccc3oc(-c4ccsc4)cc(=O)c3c2)cc(OC)c1OC	-2	73*	-73	-40	0
CC(=O)Nc1ccc(C(=O)N/N=C/c2ccccc2OCc2ccccc2)cc1	7	79*	-79	-13	0
Cc1occc1C(=O)N1CCN(S(=O)(=O)c2ccc(F)cc2)CC1	-2	0	0	-4	0
CC(C)CNC(=O)c1cccc(NC(=O)c2ccc3c(c2)C(=O)N(C)C3=O)c1	-3	81*	-81	0	0
Cc1c(C(=O)Nc2ccncc2)sc2nc(-c3ccc(F)cc3)cn12	0	77*	-77	2	-1
SMILES	Vif inh	SR-BI HDL uptake	SR-BI DiI-HDL act	TAG inh	Bfl-1 A1 inh
COc1ccc(NC(=O)C(C)Sc2nnc(C3CC3)n2C2CC2)cc1 (configuration not stated)	0	-21	21	-4	1
CCCCC(CC)C(=O)O (configuration not stated)	-3	-26	26	·	·
COc1ccc(CCc2nnc(CCC(=O)NCc3ccc4ncccc4c3)o2)cc1	5	-6	6	-1	0
O=C(c1ccccc1NS(=O)(=O)c1ccc(F)cc1F)N1CCCCC1	-38	-7	7	-16	-1
COC(=O)C1=C(C)NC(=O)NC1c1ccc(N2CCC(c3ccccc3)=N2)cc1 (configuration not stated)	17	78*	-78	-16	3
CN(C)CCCN(C(=O)c1ccc(S(=O)(=O)N2CCc3ccccc3C2)cc1)c1nc2ccc(F)cc2s1	10	13	-13	57*	30*
CCc1nc2ccc(C(=O)Nc3ccc(NC(C)=O)cc3)cc2nc1CC	-18	83*	-83	·	1
Oc1ccc(Nc2nc(-c3ccccc3O)nc3ccccc23)cc1	6	74*	-74	·	0
CSc1nc(N2CCOCC2)c2c(c1C#N)CC(C)(C)OC2	2	22	-22	-3	0
CC(=O)NC(Nc1c(C)n(C)n(-c2ccccc2)c1=O)C(Cl)(Cl)Cl (configuration not stated)	0	-24	24	-28	-1
COc1ccc(NC2CCCN(C(=O)CCc3ccncc3)C2)cc1OC (configuration not stated)	-1	-8	8	·	-2
COc1ccc(-c2cc(C(=O)Nc3ccc(O)cc3)c3ccccc3n2)cc1OC	-22	81*	-81	28	0
COc1ccc(N2C(=O)CC(Nc3cccc([N+](=O)[O-])c3)C2=O)cc1 (configuration not stated)	17	·	·	8	0
CNc1nc(-c2ccc3c(c2)CCN3C(=O)CC(C)(C)C)c(C)s1	1	73*	-73	16	1
COc1ccc(C)cc1NCc1cccc(OC)c1OC	-4	5	-5	·	0
COCCN1CC(=O)N2C(c3cccc(C)c3)c3[nH]c4ccccc4c3C[C@H]2C1=O (some centres not stated)	4	68	-68	·	1
O=C(Nc1ccc(N2CCCC2)c(Cl)c1)c1cccc(-c2cc3ccccc3oc2=O)c1	1	87*	-87	·	0
CS(=O)(=O)c1cccc(-c2nnc(NC(=O)CCS(=O)(=O)c3ccccc3)o2)c1	·	-18	18	-7	1
CN(C)CCCN1c2ccccc2Sc2ccc(Cl)cc21	-3	13	-11	50*!	-1
Cc1nc2c3cc(F)ccc3n(Cc3ccc(F)cc3)c2s1	-4	80*	-80	11	0
O=C(N/N=C/c1c(-c2ccccc2)[nH]c2ccccc12)c1cccnc1	-3	75*	-75	24	0
Cc1cccc(C)c1NC(=O)CNC(=O)c1cn(-c2ccccc2)nc1-c1ccccc1	·	36	-36	-10	0
Brc1cc2c(cc1C1Nc3ccccc3C3C=CCC31)OCO2 (configuration not stated)	6	55	-55	-8	0
COc1ccc(OC)c(C2Nc3ccccc3NC3=C2C(=O)CC(C)(C)C3)c1 (configuration not stated)	-15	-10	10	·	0
CCc1ccc(S(=O)(=O)NC(=S)NC2CCCCC2)cc1	4	2	-2	-12	0
COC(=O)c1cc(NC(=O)c2cccc(F)c2)cc(C(=O)OC)c1	-6	78*	-78	-3	0
